The text below walks through data of ChEMBL document CHEMBL4680175, “Sulfonamide-based ring-fused analogues for CAN508 as novel carbonic anhydrase inhibitors endowed with antitumor activity: Design, synthesis, and in vitro biological evaluation” (Eur J Med Chem, 2020).

What all share (format): functional
The test system of test [1] is MCF7. Nature of the test: Induction of apoptosis in human MCF7 cells assessed as late apoptotic cells by Annexin V-FITC/propidium iodide staining based flow cytometric analysis (reference value: 0.29 %). Background: A flow cytometer gives signals particle by particle.
The test system of test [2] is MCF7. Put plainly: Induction of cell cycle arrest in human MCF7 cells assessed as fold increase in apoptotic cells at sub-G1 phase at IC50 concentration incubated for 24 hrs by PI/RNase staining based flow cytometric analysis relative to control. In short, it runs like this: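 Cells were washed in ice-cold PBS, fixed in ice-cold 70% ethanol, treated with 100 µg/mL RNase and stained with 40 µg/mL PI. DNA content was read by flow cytometry, with sub-G1 compared against control.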

The test system of test [3] is MCF7. Put plainly: Induction of apoptosis in human MCF7 cells assessed as necrotic cells by Annexin V-FITC/propidium iodide staining based flow cytometric analysis (reference value: 1.3 %).
Test [4] deals with MDA-MB-468. Put plainly: Potency index, ratio of staurosporine IC50 to compound IC50 for antiproliferative activity against human MDA-MB-468 cells measured after 48 hrs under CoCl2-induced hypoxic condition by MTT assay. On the technique in general: Tetrazolium dyes change colour on reduction, which living cells bring about.
Test [5] deals with MDA-MB-468. Nature of the test: Potency index, ratio of staurosporine IC50 to compound IC50 for antiproliferative activity against human MDA-MB-468 cells measured after 48 hrs under normoxic condition by MTT assay.

For the molecule `N#Cc1c(-c2ccc(F)cc2)nc2c(/N=N/c3ccc(S(N)(=O)=O)cc3)c(N)nn2c1N`, the Activity with MCF7 [1] was 10.89%; in the test on MCF7 [3], 1.75%. In the test with MCF7 [2], the “fold change (FC)” value came to 11.

On to `Cc1ccc(-c2nc3c(/N=N/c4ccc(S(N)(=O)=O)cc4)c(N)nn3c(N)c2C#N)cc1`, for which the “Ratio IC50” value in the test on MDA-MB-468 [4] is reported as 2.1; in the test with MDA-MB-468 [5] it was 3.1.

With `N#Cc1c(-c2ccc(Cl)cc2)nc2c(/N=N/c3ccc(S(N)(=O)=O)cc3)c(N)nn2c1N`, the Activity in the test with MCF7 [1] turned out to be 8.2%; in the test on MCF7 [3], 2.17%. Also, the “fold change (FC)” value in the test on MCF7 [2] came out at 8.
